Reference: ChEMBL document CHEMBL1131335, “Modulation of receptor and receptor subtype affinities using diastereomeric and enantiomeric monosaccharide scaffolds as a means to structural and biological diversity. A new route to ether synthesis” (J Med Chem, 1998)

Legend:
[1] = molecular target: T1, Substance-P receptor (Homo sapiens, UniProt P25103); assay: Binding affinity was measured for Tachykinin receptor 1; Did not bind
[2] = molecular target: Somatostatin receptor; assay: Binding affinity was measured for SRIF receptor on AtT-20 mouse pituitary cells; format: cell-based; conditions: pituitary gland cell
[3] = molecular target: T1, Substance-P receptor; assay: Binding affinity was measured for Tachykinin receptor 1
[4] = molecular target: Somatostatin receptor type 3 (Homo sapiens, UniProt P32745); assay: Binding affinity for human receptor subtype hSSTR3.
Outline: (§1)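 Radioligand competition on membranes from CHO-K1 cells expressing hSSTR1–5, in 50 mM Tris-HCl pH 7.8 with 1 mM EGTA, 5 mM MgCl2 and protease inhibitors (leupeptin, pepstatin, bacitracin, aprotinin). Tracer was [125I-Tyr11]SRIF-14 at 0.1 nM final. Compounds ran 0.01–10,000 nM as seven-point full-log titrations, in triplicate, in at least two separate experiments. Incubation was 45 min at room temperature, then filtration onto PEI-pretreated GF/C filters and scintillation counting.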

[5] = molecular target: Somatostatin receptor type 1 (Homo sapiens, UniProt P30872); assay: Binding affinity for human receptor subtype hSSTR1
Outline: as §1, with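 “aprotinin).” for “aprotinin). Tracer was [125I-Tyr11]SRIF-14 at 0.1 nM final.”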

[6] = molecular target: T2, Somatostatin receptor type 5 (Homo sapiens, UniProt P35346); assay: Binding affinity for human receptor subtype hSSTR5.
Outline: as §1, with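 “aprotinin).” for “aprotinin). Tracer was [125I-Tyr11]SRIF-14 at 0.1 nM final.”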

[7] = molecular target: Somatostatin receptor type 4 (Homo sapiens, UniProt P31391); assay: Binding affinity for human receptor subtype hSSTR4.; outline: as §1
[8] = molecular target: Somatostatin receptor type 2 (Homo sapiens, UniProt P30874); assay: Binding affinity for human receptor subtype hSSTR2
Outline: as §1, with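 “aprotinin).” for “aprotinin). Tracer was [125I-Tyr11]SRIF-14 at 0.1 nM final.”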

[9] = molecular target: T2, Somatostatin receptor type 5; assay: Binding affinity for human receptor subtype hSSTR5.; Did not bind; outline: as §1

T1 sequence (P25103 whole entry): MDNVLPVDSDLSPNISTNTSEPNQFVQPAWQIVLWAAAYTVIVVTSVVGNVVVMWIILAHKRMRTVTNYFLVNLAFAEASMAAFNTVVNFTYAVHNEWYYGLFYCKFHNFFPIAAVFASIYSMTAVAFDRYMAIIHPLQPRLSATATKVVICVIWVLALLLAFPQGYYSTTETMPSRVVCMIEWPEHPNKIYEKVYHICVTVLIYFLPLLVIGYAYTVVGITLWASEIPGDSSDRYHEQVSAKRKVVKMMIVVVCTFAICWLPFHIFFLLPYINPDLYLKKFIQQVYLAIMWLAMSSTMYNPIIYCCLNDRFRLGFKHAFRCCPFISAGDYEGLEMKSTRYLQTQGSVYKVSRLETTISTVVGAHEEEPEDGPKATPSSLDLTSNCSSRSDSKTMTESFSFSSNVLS
T2 sequence (P35346 whole entry): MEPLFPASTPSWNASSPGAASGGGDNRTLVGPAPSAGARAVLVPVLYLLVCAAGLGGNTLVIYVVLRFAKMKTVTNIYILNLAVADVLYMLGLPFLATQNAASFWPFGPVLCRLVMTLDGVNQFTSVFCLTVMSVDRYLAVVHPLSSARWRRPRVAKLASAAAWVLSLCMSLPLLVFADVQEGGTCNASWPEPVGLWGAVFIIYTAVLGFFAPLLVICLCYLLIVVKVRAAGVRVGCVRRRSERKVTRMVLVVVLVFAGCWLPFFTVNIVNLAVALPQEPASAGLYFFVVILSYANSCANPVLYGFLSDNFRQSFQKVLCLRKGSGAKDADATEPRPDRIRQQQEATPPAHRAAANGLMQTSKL
Somatostatin receptor type 3, sequence (P32745 whole entry): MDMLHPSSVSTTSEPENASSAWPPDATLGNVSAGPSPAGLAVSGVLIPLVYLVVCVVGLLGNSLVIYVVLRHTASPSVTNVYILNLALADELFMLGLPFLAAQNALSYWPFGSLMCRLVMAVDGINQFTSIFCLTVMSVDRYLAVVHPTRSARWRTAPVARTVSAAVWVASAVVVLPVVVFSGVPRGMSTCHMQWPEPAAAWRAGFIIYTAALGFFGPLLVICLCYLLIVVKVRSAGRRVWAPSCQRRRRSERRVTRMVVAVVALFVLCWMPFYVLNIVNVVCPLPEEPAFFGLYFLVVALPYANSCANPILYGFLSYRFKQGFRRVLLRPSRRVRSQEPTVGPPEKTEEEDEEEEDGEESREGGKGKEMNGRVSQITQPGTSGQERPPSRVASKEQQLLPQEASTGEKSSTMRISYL
Somatostatin receptor type 4, sequence (P31391 whole entry): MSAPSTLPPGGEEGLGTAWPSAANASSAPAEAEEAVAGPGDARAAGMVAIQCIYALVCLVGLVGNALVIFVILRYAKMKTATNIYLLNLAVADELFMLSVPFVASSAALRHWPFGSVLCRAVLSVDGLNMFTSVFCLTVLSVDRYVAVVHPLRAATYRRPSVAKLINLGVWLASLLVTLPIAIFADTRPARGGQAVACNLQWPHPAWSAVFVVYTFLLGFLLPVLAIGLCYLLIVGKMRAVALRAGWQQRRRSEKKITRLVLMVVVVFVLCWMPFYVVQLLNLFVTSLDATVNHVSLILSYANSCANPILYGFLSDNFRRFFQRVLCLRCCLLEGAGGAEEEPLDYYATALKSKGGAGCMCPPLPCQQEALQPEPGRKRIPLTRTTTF
Somatostatin receptor type 1, sequence (P30872 whole entry): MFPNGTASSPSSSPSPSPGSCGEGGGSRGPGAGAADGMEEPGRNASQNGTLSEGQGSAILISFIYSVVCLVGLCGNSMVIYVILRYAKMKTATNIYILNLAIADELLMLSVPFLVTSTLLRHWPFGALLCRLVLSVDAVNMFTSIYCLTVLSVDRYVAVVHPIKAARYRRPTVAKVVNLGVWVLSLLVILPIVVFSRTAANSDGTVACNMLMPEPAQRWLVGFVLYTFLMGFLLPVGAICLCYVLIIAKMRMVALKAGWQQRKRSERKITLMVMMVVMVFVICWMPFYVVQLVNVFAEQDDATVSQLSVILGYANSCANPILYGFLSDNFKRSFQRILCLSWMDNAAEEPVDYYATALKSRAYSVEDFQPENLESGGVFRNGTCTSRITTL
Somatostatin receptor type 2, sequence (P30874 whole entry): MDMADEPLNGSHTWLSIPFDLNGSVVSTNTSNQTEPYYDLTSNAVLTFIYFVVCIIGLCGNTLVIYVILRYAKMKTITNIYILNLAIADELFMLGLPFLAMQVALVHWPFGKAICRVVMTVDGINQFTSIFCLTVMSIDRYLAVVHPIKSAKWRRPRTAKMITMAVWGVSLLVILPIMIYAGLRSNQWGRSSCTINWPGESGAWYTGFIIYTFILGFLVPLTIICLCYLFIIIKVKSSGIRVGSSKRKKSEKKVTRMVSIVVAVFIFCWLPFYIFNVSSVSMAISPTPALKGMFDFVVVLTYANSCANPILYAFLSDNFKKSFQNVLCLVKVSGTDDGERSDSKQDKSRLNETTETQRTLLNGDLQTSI

Compound: CC(=O)NCCCCCOC[C@H]1O[C@@H](OCCc2c[nH]c3ccccc23)[C@H](OCc2ccc3ccccc3c2)[C@@H](OCc2ccccc2)[C@@H]1OCc1ccccc1
- IC50 [1]: Not Active

Compound: NCCCCCOC[C@H]1O[C@@H](OCCc2c[nH]c3ccccc23)[C@H](OCc2ccccc2)C[C@@H]1OCc1ccccc1
- IC50 [2]: 8400 nM

Compound: CC(=O)NCCCCCOC[C@H]1O[C@@H](OCCc2c[nH]c3ccccc23)[C@H](OCc2ccc(F)cc2)[C@@H](OCc2ccccc2)[C@@H]1OCc1ccccc1
- IC50 [3]: 209 nM

Compound: OCCCCCNC[C@H]1O[C@@H](OCCc2c[nH]c3ccccc23)[C@H](OCc2ccccc2)[C@@H](OCc2ccccc2)[C@@H]1OCc1ccccc1
- IC50 [2]: 14000 nM

Compound: NCCCCCNC[C@H]1O[C@@H](OCCc2c[nH]c3ccccc23)[C@H](OCc2ccccc2)[C@@H](OCc2ccccc2)[C@@H]1OCc1ccccc1
- Ki [4]: 600 nM
- Ki [5]: 2100 nM
- Ki [6]: 1300 nM
- Ki [7]: 500 nM
- Ki [8]: 600 nM
- IC50 [2]: 13000 nM

Compound: Fc1ccc(COC[C@H]2O[C@@H](OCCc3c[nH]c4ccccc34)[C@H](OCc3ccc4ccccc4c3)[C@@H](OCc3ccccc3)[C@@H]2OCc2ccccc2)cc1
- IC50 [1]: Not Active

Compound: Fc1ccc(CO[C@H]2[C@H](OCCc3c[nH]c4ccccc34)O[C@H](COCc3ccc4ccccc4c3)[C@@H](OCc3ccccc3)[C@@H]2OCc2ccccc2)cc1
- IC50 [1]: Not Active

Compound: NCCCCCCOC[C@H]1O[C@@H](OCCc2c[nH]c3ccccc23)[C@H](OCc2ccccc2)C[C@@H]1OCc1ccccc1
- IC50 [2]: 7000 nM

Compound: NCCCCCOC[C@@H]1O[C@H](OCCc2c[nH]c3ccccc23)[C@H](OCc2c[nH]cn2)[C@H](OCc2ccccc2)[C@H]1OCc1ccccc1
- Ki [9]: Not Active

Compound: Fc1ccc(OC[C@H]2O[C@@H](OCCc3c[nH]c4ccccc34)[C@H](OCc3ccc4ccccc4c3)[C@@H](OCc3ccccc3)[C@@H]2OCc2ccccc2)cc1
- IC50 [1]: Not Active

Compound: NCCCCCOC[C@H]1O[C@@H](CCc2c[nH]c3ccccc23)[C@H](OCc2ccccc2)[C@@H](OCc2ccccc2)[C@@H]1OCc1ccccc1
- IC50 [2]: 22000 nM

Compound: NCCCCCOC[C@H]1O[C@@H](OCCc2c[nH]c3ccccc23)[C@H](OCc2c[nH]cn2)C[C@@H]1OCc1ccccc1
- IC50 [2]: 4100 nM

Compound: CO[C@@H]1O[C@H](COCCCCCN)[C@@H](OCc2ccccc2)[C@H](OCc2c[nH]cn2)[C@H]1OCc1ccccc1
- IC50 [2]: 5600 nM

Compound: CO[C@@H]1O[C@H](COCCCCCN)[C@@H](OCc2ccccc2)[C@H](OCc2ccccc2)[C@H]1OCc1ccccc1
- IC50 [2]: 5900 nM

Compound: OCCCCCCNC[C@H]1O[C@@H](OCCc2c[nH]c3ccccc23)[C@H](OCc2ccccc2)C[C@@H]1OCc1ccccc1
- IC50 [2]: 5100 nM

Compound: C[C@@H](O)[C@@H]1NC(=O)[C@H](Cc2ccc(F)cc2)NC(=O)[C@@H](Cc2c[nH]c3ccccc23)NC(=O)[C@H](Cc2ccc3ccccc3c2)NC(=O)[C@@H]2CCCN2C(=O)[C@H](Cc2ccccc2)NC1=O
- IC50 [3]: 65 nM
